From ChEMBL document CHEMBL4706740, “Structure-Activity Study of Nitazoxanide Derivatives as Novel STAT3 Pathway Inhibitors” (ACS Med Chem Lett, 2021)
Calls of active or inactive are those of the source. The rule behind the calls is not given here.

Experiments:
[1] = test system: HeLa; test: Induction of cell cycle arrest in human HeLa cells assessed as accumulation at G2/M phase at 20 uM measured after 24 hrs by flow cytometry analysis (reference value: 11.81%); type: functional
[2] = target: Signal transducer and activator of transcription 3 (Homo sapiens) (UniProt P40763); test: Inhibition of STAT3 in human Hela cell lysate assessed as inhibition of protein and DNA interaction upto 200 uM incubated 30 mins by electrophoretic mobility shift assay; type: subcellular; settings: dose microM <=200, time 30.0 min
[3] = Cytotoxicity against human HeLa cells assessed as inhibition of cell viability at 10 uM measured after 48 hrs by MTT assay; type: cell-based; settings: read-out: INH
[4] = Cytotoxicity against human HEK-Blue IL-6 cells assessed as cell death at > 10 uM; type: cell-based
[5] = Cmax in Sprague-Dawley rat at 25 mg/kg, IG; type: ADME, organism-based; design: route […], dose 25 mg/kg; settings: in vivo, po
Procedure, shortened: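 Rats, n = 3 per group, received a single dose either intragastrically (25 mg/kg) or intravenously (5 mg/kg). Plasma concentration–time curves were used to derive t1/2α, t1/2β, Vd/F, CL/F, AUC0–∞, Tmax and Cmax. Absolute oral bioavailability was calculated from the ig and iv data.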

[6] = Selectivity index, ratio of inhibition of IL-6 induced STAT3 transcriptional activity to inhibition against HEK-Blue IL-6 cells assessed as reduction in cell viability at 10 uM
[7] = test system: HeLa; test: Induction of apoptosis in human HeLa cells assessed as late apoptotic cells at 20 uM incubated for 24 hrs by Annexin V-FITC/PI staining based flow cytometry (reference value: 4.7%); type: functional
[8] = test system: HeLa; test: Induction of apoptosis in human HeLa cells assessed as viable cells at 10 uM incubated for 24 hrs by Annexin V-FITC/PI staining based flow cytometry (reference value: 92.45%); type: functional; settings: read-out: Activity
[9] = test system: HeLa; test: Antiproliferative activity against human HeLa cells assessed as cell growth inhibition measured after 48 hrs by MTT assay; type: functional, cell-based
Procedure, shortened: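 Growth was read by MTT assay, and IC50 was taken from the dose–response curve. Values are averages of three independent experiments.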

[10] = target: Signal transducer and activator of transcription 3 (Homo sapiens) (UniProt P40763); test: Inhibition of STAT3 in human HeLa cells assessed as decrease in phosphorylation of STAT3 at Ser727 after 24 hrs by western blot analysis; type: cell-based; settings: dose microM <=80, time […]
Procedure, shortened: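 HeLa cells were treated with graded doses for 1 h or 24 h. Total cell lysates were immunoblotted with specific antibodies against p-STAT3 (Tyr705), p-STAT3 (Ser727) and total STAT3.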

Sequence of Signal transducer and activator of transcription 3 (Homo sapiens) (P40763 whole entry): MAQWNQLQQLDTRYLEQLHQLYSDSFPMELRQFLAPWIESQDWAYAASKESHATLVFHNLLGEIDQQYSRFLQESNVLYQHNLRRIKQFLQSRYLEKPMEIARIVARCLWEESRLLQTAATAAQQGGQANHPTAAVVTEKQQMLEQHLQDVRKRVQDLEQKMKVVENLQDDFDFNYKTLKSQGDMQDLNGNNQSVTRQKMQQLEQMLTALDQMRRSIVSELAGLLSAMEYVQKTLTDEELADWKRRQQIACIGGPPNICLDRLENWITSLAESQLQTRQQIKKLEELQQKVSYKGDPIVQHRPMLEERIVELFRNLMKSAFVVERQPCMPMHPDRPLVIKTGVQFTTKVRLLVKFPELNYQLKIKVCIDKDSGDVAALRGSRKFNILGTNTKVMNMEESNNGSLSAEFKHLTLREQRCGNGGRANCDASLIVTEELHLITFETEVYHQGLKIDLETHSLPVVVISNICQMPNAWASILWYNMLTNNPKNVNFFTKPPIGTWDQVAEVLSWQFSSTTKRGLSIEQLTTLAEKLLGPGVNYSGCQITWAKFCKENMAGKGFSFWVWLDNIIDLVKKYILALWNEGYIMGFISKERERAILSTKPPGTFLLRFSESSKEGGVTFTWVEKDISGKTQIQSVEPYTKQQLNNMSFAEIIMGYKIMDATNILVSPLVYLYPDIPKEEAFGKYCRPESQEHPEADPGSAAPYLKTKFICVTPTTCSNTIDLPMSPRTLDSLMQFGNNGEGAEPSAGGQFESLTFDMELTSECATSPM

Q: Which results are given for `CC(=O)Oc1ccccc1C(=O)Nc1ncc([N+](=O)[O-])s1` [NITAZOXANIDE]?
A: Activity [1]: 8.27%; inhibition [2]: inactive; cytotoxicity at 48 h, 10 µM [3]: 19.4%; Activity [4]: Non-Toxic; Cmax [5]: 1000 ng/mL; Selectivity Index [6]: 2.8; Activity [7]: 11.4%; viability at 10 µM [8]: 92.3%; IC50 [9]: 35 µM; inhibition [10]: Dose-dependent effect
